In one assay the target is apoC-III (Homo sapiens, UniProt P02656). It counts as biochemical. As to conditions: 33 μM apoC-III added to pooled human HTG plasma (TG=360 mg/dL) with LPL. In short, it runs like this:
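Pooled human HTG plasma (TG=360 mg/dL) was incubated with LPL and test compound at 0–100 μM (0–0.47 mg/mL), with or without 33 μM apoC-III. Reference conditions were LPL alone and LPL with apoC-III. Lipolysis was read as NEFA generation, measured enzymatically. Results are the mean of triplicates ± S.D. (two-way ANOVA, Bonferroni post-test).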

The next assay concerns lipoprotein lipase (LPL). Briefly: Ex vivo TG lipolysis. It is filed as biochemical. As to conditions: human apoC-II-deficient plasma (TG=1711 mg/dL) with added LPL. In short, it runs like this:
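Human apoC-II-deficient plasma (TG=1711 mg/dL) was spiked with LPL plus test compound at the indicated concentrations or at 10 μM. LPL activity was read as NEFA generation, measured enzymatically. Results are the mean of triplicates ± S.D. (two-way ANOVA, Bonferroni post-test), or N=8 at 10 μM (Mann-Whitney).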

Sequence of apoC-III (P02656 21-99): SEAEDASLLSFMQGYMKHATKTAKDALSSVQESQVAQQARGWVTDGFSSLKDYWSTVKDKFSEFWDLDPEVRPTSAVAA

In the case of “apoC-III: apolipoprotein C-III, inhibits LPL”, in the assay with apoC-III, the “inhibition of ex vivo lipolysis of TG” value was “approximately 40%”. In the case of “TYLPAVDEKLRDLYSKSTAAMSTYTGIFTDQVLSVLKGEE [RCH2]”, the “stimulation of ex vivo lipolysis” value in the assay with lipoprotein lipase (LPL) was “only partial activity”.

The values are drawn from PMC8359806 (Science translational medicine, 2020).
